Data reported in ChEMBL document CHEMBL1143766, “Mono- and disalicylic acid derivatives: PTP1B inhibitors as potential anti-obesity drugs” (Bioorg Med Chem, 2007).

Tests used:
[1] = molecular target: T1, Tyrosine-protein phosphatase non-receptor type 1 (Homo sapiens, UniProt P18031); assay: Inhibition of PTP1B
T1 sequence (P18031 whole entry): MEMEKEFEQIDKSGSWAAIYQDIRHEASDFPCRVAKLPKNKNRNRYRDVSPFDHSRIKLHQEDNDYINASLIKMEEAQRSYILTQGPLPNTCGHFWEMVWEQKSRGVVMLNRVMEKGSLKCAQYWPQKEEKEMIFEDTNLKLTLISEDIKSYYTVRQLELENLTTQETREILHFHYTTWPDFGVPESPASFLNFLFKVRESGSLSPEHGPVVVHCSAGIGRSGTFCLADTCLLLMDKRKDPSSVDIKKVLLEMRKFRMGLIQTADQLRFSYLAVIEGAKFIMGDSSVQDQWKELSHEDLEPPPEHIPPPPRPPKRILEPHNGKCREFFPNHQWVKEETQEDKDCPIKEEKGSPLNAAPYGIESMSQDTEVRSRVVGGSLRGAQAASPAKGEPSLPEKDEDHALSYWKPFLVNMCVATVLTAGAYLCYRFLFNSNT
In short: (§1)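 Enzymes expressed in E. coli and purified: native PTP1B at 2.1 µg/mL, SHP-1 catalytic domain at 5 µg/mL. Buffer 100 mM Hepes, 5 mM EDTA, pH 7.0, 37 °C. Enzyme preincubated 10 min with inhibitor in DMSO, then 2 mM pNPP (final) added. Reaction 3 min, quenched with NaOH, p-nitrophenol read at 405 nm. IC50 taken over a range of inhibitor concentrations.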

[2] = test system: Mus musculus; assay: Effect on total cholesterol in HFD-fed C57BL/6J Jms Slc DIO mouse plasma at 5 g/kg of diet after 28 days; assay type: functional
In short: (§2)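 DIO mice (HFD 8 weeks, then drug in powdered HFD at 5 g/kg diet for 4 weeks) fasted 8 h at the end. Secobarbital 40 mg/kg ip, cardiac-puncture blood into EDTA, plasma spun at 5000g, 10 min, 4 °C and frozen. Enzymatic colour kits, 37 °C. Glucose: 5 min, A505. TG and cholesterol: 5 min, A600. NEFA: 20 min, A550. Means ± SEM, n = 8–9.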

[3] = test system: Mus musculus; assay: Effect on glucose level in HFD-fed C57BL/6J Jms Slc DIO mouse plasma at 5 g/kg of diet after 28 days; assay type: functional; in short: as §2
[4] = test system: Mus musculus; assay: Effect on liver weight in HFD-fed C57BL/6J Jms Slc DIO mouse at 5 g/kg of diet after 28 days; assay type: functional
In short: (§3)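 Male C57BL/6J Jms Slc mice (4 weeks old, 17–19 g), acclimatized 1 week on LFD, then HFD for 8 weeks to induce obesity. Next 4 weeks on powdered HFD with compound kneaded in at 5 g/kg diet (0.5% w/w), dissolved with 2 equiv NaOH in water. Vehicle diet was kneaded with the same volume of water. n = 9/group, LFD lean control n = 8. Body weight recorded every other day. Means ± SEM.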

[5] = test system: Mus musculus; assay: Effect on nonesterified fatty acid level in HFD-fed C57BL/6J Jms Slc DIO mouse plasma at 5 g/kg of diet after 28 days; assay type: functional; in short: as §2
[6] = test system: Mus musculus; assay: Effect on triglyceride level in HFD-fed C57BL/6J Jms Slc DIO mouse plasma at 5 g/kg of diet after 28 days; assay type: functional; in short: as §2
[7] = test system: Mus musculus; assay: Effect on body weight in HFD-fed C57BL/6J Jms Slc DIO mouse at 5 g/kg of diet after 28 days; assay type: functional; in short: as §3
[8] = molecular target: T2, Tyrosine-protein phosphatase non-receptor type 2 (Homo sapiens, UniProt P17706); assay: Inhibition of TC-PTP
T2 sequence (P17706 whole entry): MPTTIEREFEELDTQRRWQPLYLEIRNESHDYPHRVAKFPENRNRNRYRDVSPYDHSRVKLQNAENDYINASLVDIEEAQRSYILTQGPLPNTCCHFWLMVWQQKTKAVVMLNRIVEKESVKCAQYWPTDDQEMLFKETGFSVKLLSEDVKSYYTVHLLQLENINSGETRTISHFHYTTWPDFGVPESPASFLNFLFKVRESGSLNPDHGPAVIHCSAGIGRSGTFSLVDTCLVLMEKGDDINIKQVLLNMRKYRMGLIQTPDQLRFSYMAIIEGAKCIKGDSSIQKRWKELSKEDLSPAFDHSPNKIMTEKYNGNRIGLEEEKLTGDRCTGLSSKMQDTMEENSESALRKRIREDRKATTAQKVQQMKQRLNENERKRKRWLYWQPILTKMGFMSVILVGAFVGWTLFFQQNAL
In short: (§4)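 Commercial LAR-D1 (membrane-proximal catalytic domain) and TC-PTP, each at 33 U/mL. Run at 37 °C in 100 mM Hepes, 5 mM EDTA, pH 7.0. Inhibitor in DMSO preincubated 10 min before 2 mM pNPP (final) added. After 3 min, quenched with NaOH and A405 read. IC50 from a range of inhibitor concentrations.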

[9] = Inhibition of LAR-D1; parameters: species or system Homo sapiens; in short: as §4
[10] = molecular target: T3, Tyrosine-protein phosphatase 1 (Saccharomyces cerevisiae S288c, UniProt P25044); assay: Inhibition of yeast PTP1
T3 sequence (P25044 whole entry): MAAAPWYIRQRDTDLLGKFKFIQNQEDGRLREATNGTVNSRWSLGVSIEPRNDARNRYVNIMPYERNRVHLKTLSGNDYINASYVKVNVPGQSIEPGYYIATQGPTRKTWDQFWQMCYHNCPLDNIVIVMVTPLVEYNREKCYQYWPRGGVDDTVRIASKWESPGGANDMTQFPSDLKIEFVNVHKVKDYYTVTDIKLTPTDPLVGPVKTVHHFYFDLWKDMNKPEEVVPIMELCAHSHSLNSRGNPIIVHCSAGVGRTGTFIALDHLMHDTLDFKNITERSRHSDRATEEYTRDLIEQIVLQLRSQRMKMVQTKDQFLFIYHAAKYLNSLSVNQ
In short: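 Yeast PTPase YPTP1 at 30 ng/mL. pNPP hydrolysis at 37 °C, pH 7.0 Hepes/EDTA buffer, 10 min inhibitor preincubation, 2 mM pNPP final, 3 min reaction, NaOH stop, A405. IC50 derived from activity across inhibitor concentrations.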

[11] = test system: Mus musculus; assay: Effect on adipose epididymal tissue weight in HFD-fed C57BL/6J Jms Slc DIO mouse at 5 g/kg of diet after 28 days; assay type: functional; in short: as §3
[12] = test system: Mus musculus; assay: Effect on adipose retroperitoneal tissue weight in HFD-fed C57BL/6J Jms Slc DIO mouse at 5 g/kg of diet after 28 days; assay type: functional; in short: as §3
[13] = molecular target: Tyrosine-protein phosphatase non-receptor type 6 (Homo sapiens, UniProt P29350); assay: Inhibition of SHP-1 catalytic domain; in short: as §1
Chain of Tyrosine-protein phosphatase non-receptor type 6 (P29350 whole entry, the tested form may be a part): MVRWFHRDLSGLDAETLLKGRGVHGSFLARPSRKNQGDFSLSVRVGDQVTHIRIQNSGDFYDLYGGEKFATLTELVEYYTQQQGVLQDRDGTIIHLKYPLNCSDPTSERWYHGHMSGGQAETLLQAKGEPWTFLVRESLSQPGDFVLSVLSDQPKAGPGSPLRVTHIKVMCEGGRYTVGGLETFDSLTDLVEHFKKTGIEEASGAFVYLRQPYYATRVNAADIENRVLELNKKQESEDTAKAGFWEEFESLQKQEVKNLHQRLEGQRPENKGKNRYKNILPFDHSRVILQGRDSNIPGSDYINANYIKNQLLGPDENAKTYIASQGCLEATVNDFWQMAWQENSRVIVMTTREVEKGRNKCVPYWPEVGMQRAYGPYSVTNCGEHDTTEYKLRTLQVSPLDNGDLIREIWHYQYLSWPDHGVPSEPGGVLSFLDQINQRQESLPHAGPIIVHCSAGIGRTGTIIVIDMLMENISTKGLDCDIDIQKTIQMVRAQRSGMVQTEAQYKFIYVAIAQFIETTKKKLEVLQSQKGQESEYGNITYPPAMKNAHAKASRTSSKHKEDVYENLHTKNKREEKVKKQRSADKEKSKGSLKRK

IC50 [1] [µM]	Structure (SMILES)	further results
1280	O=C(O)c1cc(-c2ccccc2)ccc1O	
215	O=C(O)c1cc(F)cc(Cc2cc(F)cc(C(=O)O)c2O)c1O	
19	O=C(O)c1cc(-c2ccccc2)cc(Cc2cc(-c3ccccc3)cc(C(=O)O)c2O)c1O	Ki [1]: 6.5 µM; Activity [7]: 28.9 g; IC50 [8]: 156 µM; Ki [8]: 89 µM; Activity [2]: 133 mg/dL; IC50 [9]: > 2000 µM; IC50 [10]: 86 µM; Activity [11]: 0.83 g; Activity [3]: 280 mg/dL; Activity [12]: 0.26 g; Activity [4]: 1.07 g; Activity [5]: 0.14 mEq/L; IC50 [13]: 37 µM; Ki [13]: 9.7 µM; Activity [6]: 48 mg/dL
27	O=C(O)c1cc(-c2cccs2)cc(Cc2cc(-c3cccs3)cc(C(=O)O)c2O)c1O	
> 1000	O=Cc1ccc(O)c(C(=O)O)c1	
> 1000	O=C(O)c1cc2ccccc2cc1O	
859	O=C(O)c1cccc(-c2ccccc2)c1O	
403	O=C(O)c1cccc(Cc2ccccc2)c1O	
850	O=C(O)c1ccc2ccccc2c1O [CARBOXYNAPHTHOL]	

More lines, now with the values behind:

Structure (SMILES)	IC50 [1] [µM]	further results
O=C(O)c1cc(Cc2cc(C(=O)O)c(O)c(-c3ccccc3)c2)cc(-c2ccccc2)c1O		Activity [2]: 129 mg/dL; Activity [3]: 300 mg/dL; Activity [4]: 1.03 g; Activity [5]: 0.24 mEq/L; Activity [6]: 42 mg/dL
O=C(O)c1cc(-c2ccco2)cc(Cc2cc(-c3ccco3)cc(C(=O)O)c2O)c1O	67	
O=Cc1cc(C(=O)O)c(O)c(C2CCCO2)c1 (stereo not drawn)	380	
O=C(O)c1cc(F)ccc1O	> 1000	
O=C(O)Cc1cc(O)c(CC(=O)O)cc1O	> 1000	
O=C(O)c1cc(Cc2ccccc2)ccc1O	1180	
O=C(O)c1cc(Cc2ccccc2)cc(Br)c1O	153	
O=C(O)c1cc(-c2ccccc2)cc(Cc2ccccc2)c1O	57	
O=C(O)c1cc(Cc2ccccc2)cc(Cc2ccccc2)c1O	91	
O=C(O)c1cc(Br)cc(Cc2cc(Br)cc(C(=O)O)c2O)c1O	149	
O=C(O)c1cc(-c2ccccc2)cc(Br)c1O	351	
O=C(O)c1cccc(Br)c1O	> 1000	
O=C(O)c1cc(Br)cc(Cc2ccccc2)c1O	148	
O=C(O)c1cc(Cc2ccccc2)cc(-c2ccccc2)c1O	65	IC50 [8]: 540 µM; IC50 [9]: > 2000 µM; IC50 [10]: 271 µM; IC50 [13]: 129 µM
O=C(O)c1cc(-c2ccccc2)cc(-c2ccccc2)c1O	84	
O=C(O)c1cc(S(=O)(=O)O)ccc1O [SULFOSALICYLIC]	> 1000	
